Measured values: ChEMBL document CHEMBL5329211, “Selective isoxazolopyrimidine PAT1 (SLC26A6) inhibitors for therapy of intestinal disorders” (RSC Med Chem, 2023)
Activity calls are given as the source filed them. The calls are words filed in the database; no cut-off is given here.

Experiments:
[1] = biological target: T1, Chloride anion exchanger (Homo sapiens) (UniProt P40879); test: Inhibition of SLC26A3 (unknown origin) expressed in rat FRT cells coexpressing YFP halide-sensing protein assessed as iodide-chloride exchange at 25 uM incubated for 2 sec by fluorescence quenching analysis; format: cell-based
T1 sequence (whole entry): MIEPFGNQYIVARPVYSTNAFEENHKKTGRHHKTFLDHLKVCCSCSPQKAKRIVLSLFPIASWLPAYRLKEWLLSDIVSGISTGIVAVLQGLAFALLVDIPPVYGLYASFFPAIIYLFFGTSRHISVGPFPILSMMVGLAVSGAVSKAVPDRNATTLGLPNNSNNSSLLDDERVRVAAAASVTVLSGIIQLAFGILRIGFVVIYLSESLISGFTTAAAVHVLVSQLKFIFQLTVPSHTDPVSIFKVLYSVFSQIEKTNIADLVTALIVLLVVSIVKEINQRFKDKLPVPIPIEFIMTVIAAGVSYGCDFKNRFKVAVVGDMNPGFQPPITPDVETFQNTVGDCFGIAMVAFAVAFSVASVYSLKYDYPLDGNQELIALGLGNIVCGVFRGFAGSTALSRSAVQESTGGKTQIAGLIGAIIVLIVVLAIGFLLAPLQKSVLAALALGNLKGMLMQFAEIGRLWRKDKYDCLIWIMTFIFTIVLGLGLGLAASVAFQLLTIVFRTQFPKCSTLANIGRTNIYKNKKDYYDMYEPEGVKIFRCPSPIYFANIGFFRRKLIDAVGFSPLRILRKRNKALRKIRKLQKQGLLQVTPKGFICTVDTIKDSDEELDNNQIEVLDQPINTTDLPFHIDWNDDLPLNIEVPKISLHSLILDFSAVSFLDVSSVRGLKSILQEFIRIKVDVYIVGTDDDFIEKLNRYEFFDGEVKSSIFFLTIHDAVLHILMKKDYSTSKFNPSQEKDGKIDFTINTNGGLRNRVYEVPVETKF

[2] = biological target: T2, Solute carrier family 26 member 9 (Homo sapiens) (UniProt Q7LBE3); test: Inhibition of SLC26A9 (unknown origin) expressed in rat FRT cells coexpressing YFP halide-sensing protein assessed as iodide-chloride exchange at 25 uM incubated for 2 sec by fluorescence quenching analysis; format: cell-based
T2 sequence (whole entry): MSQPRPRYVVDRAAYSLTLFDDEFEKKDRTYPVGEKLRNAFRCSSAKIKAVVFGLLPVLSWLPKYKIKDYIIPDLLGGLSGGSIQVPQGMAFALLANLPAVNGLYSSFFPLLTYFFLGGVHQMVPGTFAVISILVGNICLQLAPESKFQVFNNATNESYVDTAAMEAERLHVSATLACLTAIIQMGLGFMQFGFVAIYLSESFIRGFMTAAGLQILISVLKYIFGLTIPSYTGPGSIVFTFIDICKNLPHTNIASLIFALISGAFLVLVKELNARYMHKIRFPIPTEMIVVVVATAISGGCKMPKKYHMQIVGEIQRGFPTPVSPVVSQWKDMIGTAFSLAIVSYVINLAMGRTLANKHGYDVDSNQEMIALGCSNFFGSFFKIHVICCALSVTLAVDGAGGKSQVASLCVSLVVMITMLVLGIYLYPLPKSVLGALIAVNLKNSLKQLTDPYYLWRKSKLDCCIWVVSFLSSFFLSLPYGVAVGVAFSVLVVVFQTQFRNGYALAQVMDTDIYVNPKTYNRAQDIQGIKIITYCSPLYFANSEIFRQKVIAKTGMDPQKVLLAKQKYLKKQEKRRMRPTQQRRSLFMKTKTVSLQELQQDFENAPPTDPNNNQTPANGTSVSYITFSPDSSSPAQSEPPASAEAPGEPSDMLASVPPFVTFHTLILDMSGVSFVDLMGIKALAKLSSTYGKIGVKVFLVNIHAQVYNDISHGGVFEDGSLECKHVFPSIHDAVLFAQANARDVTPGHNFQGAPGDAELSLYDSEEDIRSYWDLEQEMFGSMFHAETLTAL

[3] = biological target: Cystic fibrosis transmembrane conductance regulator (Homo sapiens) (UniProt P13569); test: Inhibition of CFTR (unknown origin)
Mus musculus = test: In vivo inhibition of PAT1 in intestinal closed-loop CD-1 mouse model harboring CFTR delF508/delF508 mutant assessed as reduction in loop weight/length ratio in ileum measured for 30 mins; format: functional, organism-based
How it was run: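 Mice (wild-type CD1 or homozygous F508del CF, 10-16 wk, both sexes) fasted 24 h with free access to 5% dextrose water. Under isoflurane at 36-38 °C, 2-3 ileal loops (2-3 cm) were tied off and injected with 100 µL PBS pH 7.4 containing 30 µM inhibitor, 10 µM tenapanor or 0.1% DMSO vehicle. Loops removed at 0 or 30 min in separate mice; length and weight measured for fluid absorption. One-way ANOVA with Newman-Keuls.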

Sequence of Cystic fibrosis transmembrane conductance regulator (Homo sapiens) (P13569 whole entry, looked up): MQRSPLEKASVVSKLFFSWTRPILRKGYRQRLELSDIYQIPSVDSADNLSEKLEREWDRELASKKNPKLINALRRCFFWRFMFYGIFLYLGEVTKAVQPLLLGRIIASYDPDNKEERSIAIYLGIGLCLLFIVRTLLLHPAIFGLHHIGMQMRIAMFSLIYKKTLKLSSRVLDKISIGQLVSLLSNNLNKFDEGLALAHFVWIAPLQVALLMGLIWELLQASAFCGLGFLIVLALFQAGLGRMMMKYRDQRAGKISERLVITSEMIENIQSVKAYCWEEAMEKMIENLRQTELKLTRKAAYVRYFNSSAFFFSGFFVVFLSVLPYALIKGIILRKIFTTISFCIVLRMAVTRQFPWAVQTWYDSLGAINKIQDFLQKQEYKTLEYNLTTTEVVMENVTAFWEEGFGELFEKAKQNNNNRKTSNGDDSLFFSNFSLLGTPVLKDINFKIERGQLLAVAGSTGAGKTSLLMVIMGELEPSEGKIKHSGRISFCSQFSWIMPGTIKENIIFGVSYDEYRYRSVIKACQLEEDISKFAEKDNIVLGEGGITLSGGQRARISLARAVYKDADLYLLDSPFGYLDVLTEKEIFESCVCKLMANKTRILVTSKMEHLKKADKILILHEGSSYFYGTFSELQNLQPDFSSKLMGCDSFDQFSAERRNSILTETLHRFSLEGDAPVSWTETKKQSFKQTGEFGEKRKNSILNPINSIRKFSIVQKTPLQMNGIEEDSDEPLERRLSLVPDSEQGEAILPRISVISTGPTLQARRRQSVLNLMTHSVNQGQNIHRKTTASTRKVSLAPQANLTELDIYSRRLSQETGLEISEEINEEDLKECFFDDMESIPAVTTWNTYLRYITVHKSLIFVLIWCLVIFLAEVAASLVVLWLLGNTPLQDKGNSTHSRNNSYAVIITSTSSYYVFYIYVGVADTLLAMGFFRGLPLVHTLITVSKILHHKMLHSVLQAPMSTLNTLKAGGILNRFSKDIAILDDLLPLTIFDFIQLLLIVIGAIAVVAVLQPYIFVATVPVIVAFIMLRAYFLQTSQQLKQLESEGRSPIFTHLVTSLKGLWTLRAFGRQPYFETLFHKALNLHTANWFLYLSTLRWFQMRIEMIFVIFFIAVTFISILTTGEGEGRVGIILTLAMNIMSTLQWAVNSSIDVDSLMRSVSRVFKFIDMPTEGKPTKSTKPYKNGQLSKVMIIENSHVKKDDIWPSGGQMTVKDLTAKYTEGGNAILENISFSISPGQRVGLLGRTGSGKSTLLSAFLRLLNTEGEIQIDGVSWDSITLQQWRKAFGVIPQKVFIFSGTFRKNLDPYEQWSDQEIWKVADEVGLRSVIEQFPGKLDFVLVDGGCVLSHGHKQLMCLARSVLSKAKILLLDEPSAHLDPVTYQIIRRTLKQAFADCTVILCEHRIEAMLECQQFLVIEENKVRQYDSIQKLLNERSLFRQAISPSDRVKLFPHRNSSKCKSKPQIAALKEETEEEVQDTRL

CCOC(=O)c1nc(N(C)Cc2ccccc2)c2c(C)noc2n1
inhibition [1]: inactive | inhibition [2]: inactive | inhibition [3]: inactive | inhibition (Mus musculus): Active
